Experimental data gathered from unrelated publications.
Protocols differ between the studies behind these lines.
ALK L1196M: ALK tyrosine kinase receptor (ALK, Homo sapiens, UniProt Q9UM73, L1196M)
ALK: ALK tyrosine kinase receptor (ALK, Homo sapiens, UniProt Q9UM73)

Cc1ccc(NC(=O)c2ccnc(C(F)(F)F)c2)cc1-c1cc(OCCO)nc(N2CCOCC2)c1
remaining binding (ALK tyrosine kinase receptor (ALK, Homo sapiens, UniProt Q9UM73, C1156Y); binding; 1 µM): 100%

CCCCC(=O)Nc1ccc(-c2ccc3ncn(CCC)c(=O)c3c2)cn1
remaining binding (ALK L1196M; binding, competition with immobilised ligand; 0.5 µM): 100%

C#Cc1cnc(Nc2ccc(CO)cc2)nc1Nc1ccccc1C(=O)NC
remaining activity (ALK; enzyme activity, inhibitor, radiometric; 1 µM): 2.4%

CO[C@@H]1[C@H](N(C)C(=O)c2ccccc2)C[C@H]2O[C@]1(C)n1c3ccccc3c3c4c(c5c6ccccc6n2c5c31)C(=O)NC4
inhibition (ALK L1196M; enzyme activity, inhibitor; 1 µM): 42%

CNC(=O)c1ccccc1Nc1nc(Nc2ccc(CO)nc2)ncc1Cl
remaining activity (ALK; enzyme activity, inhibitor, radiometric; 1 µM): 2.92%

CN1CCN(C(=O)c2ccc(NC(=O)Nc3ccc(N(C)c4ccnc(Nc5ccc(CS(C)(=O)=O)cc5)n4)cc3)cc2)CC1
remaining binding (ALK L1196M; binding; 1 µM): 83%

CS(=O)(=NC#N)c1ccccc1Nc1nc(Nc2ccc(CO)nc2)ncc1Cl (stereo not shown)
remaining activity (ALK; enzyme activity, inhibitor, radiometric; 1 µM): 23.4%

COc1ccc2oc(-c3ccc4nc(N)oc4c3)c/c(=N\c3ccccc3NC(=O)CCN)c2c1
remaining binding (ALK; binding; 1 µM): 106%

C1=C/COCc2cc(ccc2OCCN2CCCC2)Nc2nccc(n2)-c2cccc(c2)COC/1
remaining binding (ALK; binding; 0.1 µM): 73%

C=CC(=O)N1CCC([C@@H]2CCNc3c(C(N)=O)c(-c4ccc(Oc5ccccc5)cc4)nn32)CC1
inhibition (ALK; cell-free assay; 1 µM): 5%

COc1ccc2[nH]c3c4[nH]c5ccc(OC)cc5c4c4c(c3c2c1)C(=O)NC4=O
remaining binding (ALK L1196M; binding; 1 µM): 70%

C#Cc1cnc(Nc2ccc(CO)nc2)nc1Nc1ccccc1S(C)(=O)=NC#N (stereo not shown)
remaining activity (ALK; enzyme activity, inhibitor, radiometric; 1 µM): 18.9%

CC#CC(=O)N1CCC[C@H]1c1nc(-c2ccc(C(=O)Nc3ccccn3)cc2)c2c(N)nccn12
inhibition (ALK L1196M; enzyme activity, inhibitor; 1 µM): 11%
